From PubChem BioAssay AID638 (SRMLSC, 2007)
The campaign covered roughly 1,300 compounds. About 65 (5%) were called active. This is one part of a sample in which actives are shown more often than they occur. Measured potencies and affinities stand elsewhere. Values without a mark were called inactive.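 How the source made its calls: active means growth inhibition reaching a set limit at one or more tested doses; inactive means the rest.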

Assay: growth inhibition of wild-type E. coli, dose response, BW25113 wild type, OD615 (AID 638)
Conditions: at 100 µM (top of the series)
Summary of the method: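 Assay system: E. coli BW25113 wild type; buffer or medium: Kanamycin-supplemented LB broth; signal: optical density (absorbance) at 615 nm; controls: chloramphenicol 30 µM control; doses: compound concentration series; times: bacterial exposure to compound 20 h at 37 °C; evaluation: IC50 from 4-parameter logistic, bounds fixed 0–100%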

Going from `Clc1ccc(COC(Cn2ccnc2)c2ccc(Cl)cc2Cl)cc1` (stereo not given) to `CN(C)C1(c2nnnn2CCOC(=O)Nc2ccc(Cl)cc2)CCCCC1`, the growth inhibition rises from 4.14% to 4.48%.

Compared with `Cc1nn(-c2ccccc2)c(Cl)c1C1C(C#N)=C(N)Oc2c1c(=O)oc1ccccc21` (stereo not given), `CCC(=Nc1ccc(OC)cc1OC)c1c(O)n(C2CCCCC2)c(=O)[nH]c1=O` is lower in growth inhibition: 3.35% for the first, -2.11% for the second.

In the case of `Clc1ccc(COC(Cn2ccnc2)c2ccc(Cl)cc2Cl)c(Cl)c1` (stereo not given), the growth inhibition is reported as 10.9% (active).
